Columns and labels:
Assay type in all cases: functional
Malme-3M = assay: Growth inhibition of human MALME-3M cells at 10 uM after 48 hrs by coulter counter analysis; details: read-out: GI
Procedure, shortened: (§1)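 Single-dose NCI 60-line panel screen of test compounds. Cells grown in RPMI 1640 with 10% FBS. Compounds dissolved in DMSO, then diluted in phosphate buffer saline (final DMSO below 1%). Wells run in duplicate at 6 × 10⁴ cells/ml. Controls held PBS and DMSO at matching dilutions. Incubation 48 h at 37 °C under humidified 5% CO2. Cells diluted tenfold in saline and counted by Coulter counter. Percent growth inhibition taken from mean-graph of treated-cell growth.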

NCI-H23 = assay: Growth inhibition of human NCI-H23 cells at 10 uM after 48 hrs by coulter counter analysis; details: NCI-H23, 48 h, read-out: GI; procedure, shortened: as §1
UACC-62 = assay: Growth inhibition of human UACC62 cells at 10 uM after 48 hrs by coulter counter analysis; details: UACC-62, 48 h, read-out: GI
Procedure, shortened: (§2)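 Single-dose screen in the NCI 60 cell line panel. Cells grown in RPMI 1640 with 10% FBS. Compounds dissolved in DMSO and diluted in phosphate buffered saline, final DMSO under 1%. Duplicate wells seeded from culture at 6 × 10⁴ cells/ml. Incubated 48 h at 37 °C, humidified, 5% CO2. Cells diluted tenfold in saline and Coulter-counted. Percent growth inhibition computed against PBS/DMSO controls.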

RPMI-8226 = assay: Growth inhibition of human RPMI8226 cells at 10 uM after 48 hrs by coulter counter analysis; details: RPMI-8226, 48 h, read-out: GI; procedure, shortened: as §1
SF-295 = assay: Growth inhibition of human SF295 cells at 10 uM after 48 hrs by coulter counter analysis; details: SF-295, 48 h, read-out: GI; procedure, shortened: as §1
NCI-H322M = assay: Growth inhibition of human NCI-H322M cells at 10 uM after 48 hrs by coulter counter analysis; details: read-out: GI; procedure, shortened: as §1
HCT-116 = assay: Growth inhibition of human HCT116 cells at 10 uM after 48 hrs by coulter counter analysis; details: HCT-116, 48 h, read-out: GI; procedure, shortened: as §1
MCF7 = assay: Growth inhibition of human MCF7 cells at 10 uM after 48 hrs by coulter counter analysis; details: MCF7, 48 h, read-out: GI; procedure, shortened: as §1
HL-60(TB) = assay: Growth inhibition of human HL-60(TB) cells at 10 uM after 48 hrs by coulter counter analysis; details: HL-60, 48 h, read-out: GI
Procedure, shortened: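 Cells grown in RPMI 1640 with 10% FBS. Compound was dissolved in DMSO and diluted in PBS (under 1% DMSO final), then added in duplicate wells to culture at 6 × 10⁴ cells/ml. PBS/DMSO vehicle controls were included. Incubated at 37 °C, humidified 5% CO₂, for 48 h. Cells were diluted 10-fold in saline and Coulter-counted. Single-dose NCI-60 screen, read as percent growth inhibition.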

M14 = assay: Growth inhibition of human M14 cells at 10 uM after 48 hrs by coulter counter analysis; details: M14, 48 h, read-out: GI; procedure, shortened: as §1
[1] = Growth inhibition of human Hs 578T cells at 10 uM after 48 hrs by coulter counter analysis; details: read-out: GI; procedure, shortened: as §1
SF-268 = assay: Growth inhibition of human SF268 cells at 10 uM after 48 hrs by coulter counter analysis; details: SF-268, 48 h, read-out: GI; procedure, shortened: as §1
SW-620 = assay: Growth inhibition of human SW620 cells at 10 uM after 48 hrs by coulter counter analysis; details: SW-620, 48 h, read-out: GI; procedure, shortened: as §2
IGROV-1 = assay: Growth inhibition of human IGROV1 cells at 10 uM after 48 hrs by coulter counter analysis; details: IGROV-1, 48 h, read-out: GI; procedure, shortened: as §1
CCRF-CEM = assay: Growth inhibition of human CCRF-CEM cells at 10 uM after 48 hrs by coulter counter analysis; details: read-out: GI; procedure, shortened: as §1
DU-145 = assay: Growth inhibition of human DU145 cells at 10 uM after 48 hrs by coulter counter analysis; details: DU-145, 48 h, read-out: GI; procedure, shortened: as §1
PC-3 = assay: Growth inhibition of human PC3 cells at 10 uM after 48 hrs by coulter counter analysis; details: PC-3, 48 h, read-out: GI; procedure, shortened: as §1
COLO 205 = assay: Growth inhibition of human COLO205 cells at 10 uM after 48 hrs by coulter counter analysis; details: COLO 205, 48 h, read-out: GI; procedure, shortened: as §1
MOLT-4 = assay: Growth inhibition of human MOLT4 cells at 10 uM after 48 hrs by coulter counter analysis; details: MOLT-4, 48 h, read-out: GI; procedure, shortened: as §1
SR = assay: Growth inhibition of human SR cells at 10 uM after 48 hrs by coulter counter analysis; details: read-out: GI; procedure, shortened: as §2
HCT-15 = assay: Growth inhibition of human HCT15 cells at 10 uM after 48 hrs by coulter counter analysis; details: HCT-15, 48 h, read-out: GI; procedure, shortened: as §1
RXF 393 = assay: Growth inhibition of human RXF393 cells at 10 uM after 48 hrs by coulter counter analysis; details: RXF 393, 48 h, read-out: GI; procedure, shortened: as §1
U-251 = assay: Growth inhibition of human U251 cells at 10 uM after 48 hrs by coulter counter analysis; details: U-251, 48 h, read-out: GI; procedure, shortened: as §2
UACC-257 = assay: Growth inhibition of human UACC257 cells at 10 uM after 48 hrs by coulter counter analysis; details: UACC-257, 48 h, read-out: GI; procedure, shortened: as §2
SK-OV-3 = assay: Growth inhibition of human SKOV3 cells at 10 uM after 48 hrs by coulter counter analysis; details: SK-OV-3, 48 h, read-out: GI; procedure, shortened: as §1
TK-10 = assay: Growth inhibition of human TK10 cells at 10 uM after 48 hrs by coulter counter analysis; details: TK-10, 48 h, read-out: GI; procedure, shortened: as §2

Compound | inhibition of growth at 10 µM (Malme-3M) [%] | inhibition of growth at 10 µM (NCI-H23) [%] | inhibition of growth at 10 µM (UACC-62) [%] | inhibition of growth at 10 µM (RPMI-8226) [%] | inhibition of growth at 10 µM (SF-295) [%] | inhibition of growth at 10 µM (NCI-H322M) [%] | inhibition of growth at 10 µM (HCT-116) [%] | inhibition of growth at 10 µM (MCF7) [%] | inhibition of growth at 10 µM (HL-60(TB)) [%] | inhibition of growth at 10 µM (M14) [%] | inhibition of growth at 10 µM [1] [%] | inhibition of growth at 10 µM (SF-268) [%] | inhibition of growth at 10 µM (SW-620) [%] | inhibition of growth at 10 µM (IGROV-1) [%] | inhibition of growth at 10 µM (CCRF-CEM) [%] | inhibition of growth at 10 µM (DU-145) [%] | inhibition of growth at 10 µM (PC-3) [%] | inhibition of growth at 10 µM (COLO 205) [%] | inhibition of growth at 10 µM (MOLT-4) [%] | inhibition of growth at 10 µM (SR) [%] | other results
Cc1cnc(NC(=O)CN2CCN(C)CC2)s1 | < 10 | < 10 | < 10 | < 10 | < 10 | < 10 | < 10 | < 10 | < 10 | < 10 | < 10 | < 10 | < 10 | < 10 | 75.5 | < 10 | < 10 | < 10 | < 10 | 51.8 | inhibition of growth at 10 µM (HCT-15): < 10%; inhibition of growth at 10 µM (RXF 393): < 10%; inhibition of growth at 10 µM (U-251): < 10%
Cc1cnc(NC(=O)CN2CCN(c3ccccc3)CC2)s1 | < 10 | < 10 | < 10 | < 10 | < 10 | < 10 | < 10 | < 10 | < 10 | < 10 | < 10 | < 10 | < 10 | < 10 | 69.3 | < 10 | < 10 | < 10 | < 10 | < 10 | inhibition of growth at 10 µM (HCT-15): < 10%; inhibition of growth at 10 µM (RXF 393): < 10%; inhibition of growth at 10 µM (U-251): < 10%
CCOC(=O)c1sc(NC(=O)CCN2CCOCC2)nc1C | < 10 | < 10 | < 10 | < 10 | < 10 | < 10 | < 10 | < 10 | < 10 | < 10 | < 10 | < 10 | < 10 | < 10 | < 10 | < 10 | < 10 | < 10 | < 10 | < 10 | inhibition of growth at 10 µM (HCT-15): < 10%; inhibition of growth at 10 µM (RXF 393): < 10%; inhibition of growth at 10 µM (U-251): < 10%
CCOC(=O)c1sc(NC(=O)CCN2CCN(C)CC2)nc1C | < 10 | < 10 | < 10 | < 10 | < 10 | < 10 | < 10 | 16.3 | < 10 | < 10 | < 10 | < 10 | < 10 | < 10 | 96.2 | < 10 | < 10 | < 10 | < 10 | 20.3 | inhibition of growth at 10 µM (HCT-15): < 10%; inhibition of growth at 10 µM (RXF 393): < 10%; inhibition of growth at 10 µM (U-251): < 10%
CCOC(=O)c1sc(NC(=O)CCN2CCN(c3ccccc3)CC2)nc1C | 12 | < 10 | < 10 | < 10 | < 10 | < 10 | < 10 | < 10 | < 10 | < 10 | < 10 | < 10 | < 10 | < 10 | < 10 | < 10 | < 10 | < 10 | < 10 | < 10 | inhibition of growth at 10 µM (HCT-15): < 10%; inhibition of growth at 10 µM (RXF 393): < 10%; inhibition of growth at 10 µM (U-251): < 10%
O=C(CCCl)Nc1nc(-c2ccccc2)cs1 | 68.2 | 34.7 | 39 | 93.1 | 46.3 | 29.2 | 78.3 | 75.9 | 17.9 | 52.7 | < 10 | 63 | 70.7 | 50 | 92.7 | 89.8 | 57.9 | 55.6 | 40.7 | 65.4 | inhibition of growth at 10 µM (HCT-15): 73%; inhibition of growth at 10 µM (RXF 393): 80.4%; inhibition of growth at 10 µM (U-251): 55.8%
CN1CCN(CCC(=O)Nc2nc(-c3ccccc3)cs2)CC1 | 12.7 | < 10 | 11.1 | 11.7 | < 10 | < 10 | < 10 | 11.8 | 11.6 | < 10 | 10.5 | < 10 | < 10 | 10.6 | 14.4 | < 10 | 10.9 | < 10 | 35.7 | < 10 | inhibition of growth at 10 µM (HCT-15): < 10%; inhibition of growth at 10 µM (RXF 393): 11.1%; inhibition of growth at 10 µM (U-251): < 10%
CC(C(=O)Nc1nccs1)N1CCN(C)CC1 (configuration not stated) | < 10 | < 10 | < 10 | < 10 | < 10 | < 10 | < 10 | < 10 | 11.2 | < 10 | < 10 | < 10 | < 10 | < 10 | < 10 | < 10 | < 10 | < 10 | < 10 | < 10 | inhibition of growth at 10 µM (UACC-257): < 10%; inhibition of growth at 10 µM (SK-OV-3): < 10%; inhibition of growth at 10 µM (TK-10): < 10%; inhibition of growth at 10 µM (HCT-15): < 10%; inhibition of growth at 10 µM (RXF 393): < 10%; inhibition of growth at 10 µM (U-251): < 10%

From ChEMBL document CHEMBL2040727, “Substituted thiazoles VI. Synthesis and antitumor activity of new 2-acetamido- and 2 or 3-propanamido-thiazole analogs” (2012)
